ChEMBL document CHEMBL1275441, “Effect of impaired renal function on the pharmacokinetics of tomopenem (RO4908463/CS-023), a novel carbapenem” (Antimicrob Agents Chemother, 2008)

Legend:
[1] = Renal clearance in human with creatinine clearance of 30-49 ml/min at 1500 mg, iv administered as single dose after 24 hrs; type: ADME, organism-based, Kidney; conditions: in vivo, read-out: CL_renal (converted)
Summary of the method: (§1)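 After a single 1,500 mg i.v. infusion over 60 min, urine was collected 0–6, 6–12 and 12–24 h post-dose, with volume and pH recorded. Aliquots were mixed 1:1 with 0.5 M MOPS, protected from light and frozen at −70°C. Parent and metabolite were assayed by a validated method. CLR = Ae24/plasma AUC24. n = 8 per group, mean ± SD.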

[2] = Renal clearance in human with creatinine clearance of => 80 ml/min at 1500 mg, iv administered as single dose after 24 hrs; type: ADME, organism-based, Kidney; conditions: in vivo, read-out: CL_renal (converted)
Summary of the method: (§2)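 Single 1,500 mg i.v. infusion over 60 min, with 8 subjects per renal-function group (CL_CR by Cockcroft-Gault at screening). Urine was collected at 0–6, 6–12 and 12–24 h, volume and pH recorded, and aliquots mixed 1:1 with 0.5 M MOPS. Samples were frozen at −70°C, protected from light, and assayed by a validated method. CL_R = A_e24/AUC₂₄.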

[3] = Dose normalized excretion in human with creatinine clearance of 30-49 ml/min at 1500 mg, iv administered as single dose after 24 hrs; type: ADME, organism-based; conditions: in vivo, read-out: Activity; summary of the method: as §1
Homo sapiens [4] = test: Drug metabolism in human with creatinine clearance of 50-79 ml/min assessed as RO4957463 apparent half life at 1500 mg, iv administered as single dose; type: ADME, organism-based; conditions: in vivo
Summary of the method: (§3)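 Single 1,500 mg i.v. infusion over 60 min, eight subjects per renal-function group (creatinine clearance by Cockcroft-Gault at screening). Blood was sampled predose and at 1–48 h, and the plasma was stabilized 1:1 with 0.5 M MOPS pH 6.0, kept from light and frozen at −70°C. Parent and metabolite were measured by a validated bioanalytical method. Noncompartmental analysis: t1/2 = ln2/λz from ≥3 terminal points, Cmax/Tmax from raw data, ratio = AUC∞ metabolite/parent.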

Homo sapiens [5] = test: Drug metabolism in human with creatinine clearance of 50-79 ml/min assessed as RO4957463 Cmax at 1500 mg, iv administered as single dose measured after 60 mins; type: ADME, organism-based; parameters: dose 1500 mg, route intravenous; conditions: in vivo, 1 h; summary of the method: as §3
Homo sapiens [6] = test: Drug metabolism in human with creatinine clearance of 50-79 ml/min assessed as RO4957463 Tmax at 1500 mg, iv administered as single dose measured after 60 mins; type: ADME, organism-based; conditions: in vivo, 1 h; summary of the method: as §3
[7] = Volume of distribution at steady state in human with creatinine clearance of =< 30 ml/min at 1500 mg, iv administered as single dose measured after 60 mins; type: ADME, organism-based; conditions: in vivo, read-out: Vdss
Summary of the method: (§4)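 Eight subjects per CL_CR group (Cockcroft-Gault) received 1,500 mg i.v. over 60 min. Plasma was sampled predose and from 1 to 48 h, mixed with equal-volume 0.5 M MOPS pH 6.0, frozen at −70°C light-protected, and assayed by a validated method. Parameters were derived noncompartmentally from actual times, with T_max taken from raw data as a median and CL/V_ss as means ± SD.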

Homo sapiens [8] = test: Drug metabolism in human with creatinine clearance of 50-79 ml/min assessed as RO4957463 AUC (infinity) at 1500 mg, iv administered as single dose measured after 60 mins; type: ADME, organism-based; parameters: dose 1500 mg, time infinity, route intravenous; conditions: in vivo, 1 h; summary of the method: as §3
[9] = Volume of distribution at steady state in human with creatinine clearance of => 80 ml/min at 1500 mg, iv administered as single dose measured after 60 mins; type: ADME, organism-based; conditions: in vivo, read-out: Vdss; summary of the method: as §4
Homo sapiens [10] = test: Drug metabolism in human with creatinine clearance of => 80 ml/min assessed as RO4957463 apparent half life at 1500 mg, iv administered as single dose; type: ADME, organism-based; conditions: in vivo; summary of the method: as §3
Homo sapiens [11] = test: Drug metabolism in human with creatinine clearance of 30-49 ml/min assessed as RO4957463 apparent half life at 1500 mg, iv administered as single dose; type: ADME, organism-based; conditions: in vivo; summary of the method: as §3
Homo sapiens [12] = test: Drug metabolism in human with creatinine clearance of 30-49 ml/min assessed as RO4957463 Cmax at 1500 mg, iv administered as single dose measured after 60 mins; type: ADME, organism-based; parameters: dose 1500 mg, route intravenous; conditions: in vivo, 1 h; summary of the method: as §3
[13] = Tmax in human with creatinine clearance of 30-49 ml/min at 1500 mg, iv administered as single dose; type: ADME, organism-based; conditions: in vivo; summary of the method: as §4
Homo sapiens [14] = test: Ratio of RO4957463 AUC (infinity) to compound AUC (infinity) in human with creatinine clearance of 30-49 ml/min at 1500 mg, iv administered as single dose measured after 60 mins; type: ADME, organism-based; conditions: in vivo, 1 h; summary of the method: as §3
Homo sapiens [15] = test: Drug excretion in human with creatinine clearance of 50-79 ml/min at 1500 mg, iv administered as single dose after 24 hrs; type: ADME, organism-based; conditions: in vivo; summary of the method: as §1
Homo sapiens [16] = test: Drug excretion in human with creatinine clearance of =< 30 ml/min at 1500 mg, iv administered as single dose after 24 hrs; type: ADME, organism-based; conditions: in vivo; summary of the method: as §1
[17] = Renal clearance in human with creatinine clearance of 50-79 ml/min at 1500 mg, iv administered as single dose after 24 hrs; type: ADME, organism-based, Kidney; conditions: in vivo, read-out: CL_renal (converted); summary of the method: as §2
Homo sapiens [18] = test: Drug metabolism in human with creatinine clearance of => 80 ml/min assessed as RO4957463 AUC (infinity) at 1500 mg, iv administered as single dose measured after 60 mins; type: ADME, organism-based; parameters: dose 1500 mg, route intravenous, time infinity; conditions: in vivo, 1 h; summary of the method: as §3
[19] = Cmax in human with creatinine clearance of =< 30 ml/min at 1500 mg, iv administered as single dose measured after 60 mins; type: ADME, organism-based; parameters: dose 1500 mg, route intravenous; conditions: in vivo; summary of the method: as §3
[20] = Tmax in human with creatinine clearance of 50-79 ml/min at 1500 mg, iv administered as single dose; type: ADME, organism-based; conditions: in vivo; summary of the method: as §4
[21] = Volume of distribution at steady state in human with creatinine clearance of 50-79 ml/min at 1500 mg, iv administered as single dose measured after 60 mins; type: ADME, organism-based; conditions: in vivo, read-out: Vdss; summary of the method: as §4
[22] = Renal clearance in human with creatinine clearance of =< 30 ml/min at 1500 mg, iv administered as single dose after 24 hrs; type: ADME, organism-based, Kidney; conditions: in vivo, read-out: CL_renal (converted); summary of the method: as §2
Homo sapiens [23] = test: Drug metabolism in human with creatinine clearance of =< 30 ml/min assessed as RO4957463 Tmax at 1500 mg, iv administered as single dose; type: ADME, organism-based; conditions: in vivo; summary of the method: as §3
[24] = Tmax in human with creatinine clearance of => 80 ml/min at 1500 mg, iv administered as single dose; type: ADME, organism-based; conditions: in vivo; summary of the method: as §4

- CL renal at 24 h [1]: 33 mL/min
- CL renal at 24 h [2]: 77.2 mL/min
- dose excreted at 24 h [3]: 62.6%
- t1/2 (Homo sapiens [4]): 5.02 h
- Cmax (Homo sapiens [5]): 4.31 µg/mL
- Tmax (Homo sapiens [6]): 1 h
- Vd [7]: 16.4 L
- AUC (Homo sapiens [8]): 37.3 µg·h/mL
- Vd [9]: 18.8 L
- t1/2 (Homo sapiens [10]): 2.98 h
- t1/2 (Homo sapiens [11]): 8.32 h
- Cmax (Homo sapiens [12]): 5.24 µg/mL
- Tmax [13]: 1 h
- Ratio (Homo sapiens [14]): 0.21
- Activity (Homo sapiens [15]): 1090 mg
- Activity (Homo sapiens [16]): 618 mg
- CL renal at 24 h [17]: 61.3 mL/min
- AUC (Homo sapiens [18]): 18.5 µg·h/mL
- Cmax [19]: 116 µg/mL
- Tmax [20]: 1 h
- Vd [21]: 16.2 L
- CL renal at 24 h [22]: 9.83 mL/min
- Tmax (Homo sapiens [23]): 13.5 h
- Tmax [24]: 1 h
Structure (SMILES): C[C@@H](O)[C@H]1C(=O)N2C(C(=O)O)=C(S[C@H]3C[C@@H](C(=O)N4CC[C@H](NC(=O)CNC(=N)N)C4)N(C)C3)[C@H](C)[C@H]12 [TOMOPENEM]
